From ChEMBL document CHEMBL3351631, “Towards the next generation of dual Bcl-2/Bcl-xL inhibitors” (Bioorg Med Chem Lett, 2014)
Values after ≈ are worked out from the molar mass of the structure shown.

Assays:
[1] = target: Apoptosis regulator Bcl-2 (Homo sapiens, UniProt P10415); experiment: Inhibition of c-terminal 6xHis-tagged Bcl-2 (amino acids 1 to 204) (unknown origin) preincubated for 1 hr prior to substrate addition measured after 20 mins by fluorescence polarization assay
Bcl-2-like protein 1 = Bcl-2-like protein 1 (Homo sapiens, UniProt Q07817); experiment: Inhibition of c-terminal 6xHis-tagged Bcl-xL (amino acids 1 to 209) (unknown origin) preincubated for 1 hr prior to substrate addition measured after 20 mins by fluorescence polarization assay
Sequence of Bcl-2-like protein 1 (Q07817 whole entry, the tested form may be a part): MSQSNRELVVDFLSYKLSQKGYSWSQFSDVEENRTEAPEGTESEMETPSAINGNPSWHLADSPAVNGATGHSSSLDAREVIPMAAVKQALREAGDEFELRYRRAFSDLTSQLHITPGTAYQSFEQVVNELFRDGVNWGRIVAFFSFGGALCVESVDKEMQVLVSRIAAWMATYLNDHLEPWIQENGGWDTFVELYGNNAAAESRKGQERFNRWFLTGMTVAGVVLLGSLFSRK
How it was run: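 Bcl-xL (aa 1–209, C-terminal 6xHis) at 0.8 nM preincubated 1 h with serial antagonist dilutions, then 2 nM FITC-labelled Bim BH3 peptide tracer added; buffer 20 mM HEPES pH 7.5, 1 mM DTT, 0.005% Tween-20, 50 mM NaCl.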

RS4-11 = experiment: Induction of apoptosis in human RS4:11 cells overexpressing BCL-2 assessed as caspase 3/7 activation after 6 hrs by quantitative luminescence assay; type: functional, cell-based; settings: RS4-11, 6 h
How it was run: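 RS4;11 cells seeded 10,000/well in RPMI with 10% FBS; after 16 h, compound added in duplicate for 6 h at 37 °C. Equal volume of Caspase-Glo 3/7 reagent added, 1 h, luminescence read. DMSO set minimum and ABT-263 maximum caspase activity. EC50 averaged from at least two experiments.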

[2] = Equilibrium solubility of the compound at pH 7.4; type: physicochemical; settings: buffer
[3] = Dissociation constant, pKa of the compound; type: physicochemical

Sequence of Apoptosis regulator Bcl-2 (P10415 whole entry, the tested form may be a part): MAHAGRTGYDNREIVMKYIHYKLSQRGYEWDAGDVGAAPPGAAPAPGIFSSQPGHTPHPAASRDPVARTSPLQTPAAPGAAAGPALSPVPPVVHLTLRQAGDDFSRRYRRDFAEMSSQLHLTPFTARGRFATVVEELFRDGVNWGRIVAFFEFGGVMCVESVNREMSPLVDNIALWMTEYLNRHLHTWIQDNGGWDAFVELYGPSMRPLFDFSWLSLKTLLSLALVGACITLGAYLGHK

IC50 [1] [nM] | IC50 (Bcl-2-like protein 1) [nM] | EC50 (RS4-11) [nM] | solubility thermodynamic [2] [µM] | pKa [3] | SMILES
< 10 | < 10 | 51 | 2 (≈ 2.09 µg/mL) | – | CN(C)C(=O)COc1ccc(-c2ccc(Cl)cc2)c(CN2CCN(c3ccc(C(=O)NS(=O)(=O)c4ccc(N[C@H](CCN5CCOCC5)CSc5ccccc5)c(S(=O)(=O)C(F)(F)F)c4)cc3)CC2)c1
87 | 21 | > 1100 | 27 (≈ 26.8 µg/mL) | – | O=C(NS(=O)(=O)c1ccc(N[C@H](CCN2CCOCC2)CSc2ccccc2)c(S(=O)(=O)C(F)(F)F)c1)c1ccc(N2CCC(S(=O)(=O)c3ccccc3-c3ccc(Cl)cc3)CC2)cc1
< 10 | 15 | 201 | – | – | O=C(NS(=O)(=O)c1ccc(N[C@H](CCN2CCOCC2)CSc2ccccc2)c(S(=O)(=O)C(F)(F)F)c1)c1ccc(N2CCN(Cc3ccncc3-c3ccc(Cl)cc3)CC2)cc1
40 | 38 | > 10000 | < 1 | – | O=C(NS(=O)(=O)c1ccc(N[C@H](CCN2CCOCC2)CSc2ccccc2)c(S(=O)(=O)C(F)(F)F)c1)c1ccc(N2CCN(Cc3cn[nH]c3-c3ccc(Cl)cc3)CC2)cc1
< 10 | < 10 | 420 | < 1 | – | Cn1ncc(CN2CCN(c3ccc(C(=O)NS(=O)(=O)c4ccc(N[C@H](CCN5CCOCC5)CSc5ccccc5)c(S(=O)(=O)C(F)(F)F)c4)cc3)CC2)c1-c1ccc(Cl)cc1
< 10 | < 10 | 18 | < 1 | – | CN(C)C(=O)COc1cccc(-c2ccc(Cl)cc2)c1CN1CCN(c2ccc(C(=O)NS(=O)(=O)c3ccc(N[C@H](CCN4CCOCC4)CSc4ccccc4)c(S(=O)(=O)C(F)(F)F)c3)cc2)CC1
< 10 | – | 4 | < 1 | – | CN(C)CCOc1cccc(-c2ccc(Cl)cc2)c1CN1CCN(c2ccc(C(=O)NS(=O)(=O)c3ccc(N[C@H](CCN4CCOCC4)CSc4ccccc4)c(S(=O)(=O)C(F)(F)F)c3)cc2)CC1
< 10 | < 10 | 23 | < 1 | – | CN(C)CCOc1ccc(-c2ccc(Cl)cc2)c(CN2CCN(c3ccc(C(=O)NS(=O)(=O)c4ccc(N[C@H](CCN5CCOCC5)CSc5ccccc5)c(S(=O)(=O)C(F)(F)F)c4)cc3)CC2)c1
11 | 16 | 11 | 14 (≈ 13.2 µg/mL) | – | O=C(NS(=O)(=O)c1ccc(N[C@H](CCN2CCOCC2)CSc2ccccc2)c(S(=O)(=O)C(F)(F)F)c1)c1ccc(N2CCN(Cc3ccccc3-c3ccc(Cl)cc3)CC2)cc1
19 | 63 | > 3190 | < 1 | – | N=C(NS(=O)(=O)c1ccc(N[C@H](CCN2CCOCC2)CSc2ccccc2)c(S(=O)(=O)C(F)(F)F)c1)c1ccc(N2CCN(Cc3ccccc3-c3ccc(Cl)cc3)CC2)cc1
270 | 378 | 563 | 38 (≈ 35.9 µg/mL) | 3.6 | O=C(NS(=O)(=O)c1ccc(N[C@H](CCN2CCOCC2)CSc2ccccc2)c(S(=O)(=O)C(F)(F)F)c1)c1ccc(N2CCN(Cc3ccccc3-c3ccc(Cl)cc3)CC2)nn1
18 | 39 | 177 | 3 (≈ 2.83 µg/mL) | 3.5 | O=C(NS(=O)(=O)c1ccc(N[C@H](CCN2CCOCC2)CSc2ccccc2)c(S(=O)(=O)C(F)(F)F)c1)c1cnc(N2CCN(Cc3ccccc3-c3ccc(Cl)cc3)CC2)nc1
119 | 98 | 385 | 2 (≈ 1.9 µg/mL) | 2.6 | O=C(NS(=O)(=O)c1ccc(N[C@H](CCN2CCOCC2)CSc2ccccc2)c(S(=O)(=O)C(F)(F)F)c1)c1csc(N2CCN(Cc3ccccc3-c3ccc(Cl)cc3)CC2)n1
> 468 | 77 | 610 | < 1 | – | O=C(NS(=O)(=O)c1ccc(N[C@H](CCN2CCOCC2)CSc2ccccc2)c(S(=O)(=O)C(F)(F)F)c1)c1ccc(N2CC3(CN(Cc4ccccc4-c4ccc(Cl)cc4)C3)C2)cc1
> 1100 | 308 | > 1100 | 4 (≈ 3.9 µg/mL) | – | O=C(NS(=O)(=O)c1ccc(N[C@H](CCN2CCOCC2)CSc2ccccc2)c(S(=O)(=O)C(F)(F)F)c1)c1ccc(P2(=O)CCN(Cc3ccccc3-c3ccc(Cl)cc3)CC2)cc1
54 | 18 | > 1100 | 21 (≈ 20.5 µg/mL) | – | O=C(NS(=O)(=O)c1ccc(N[C@H](CCN2CCOCC2)CSc2ccccc2)c(S(=O)(=O)C(F)(F)F)c1)c1ccc(N2CCP(=O)(Cc3ccccc3-c3ccc(Cl)cc3)CC2)cc1
250 | 38 | > 921 | 35 (≈ 33 µg/mL) | – | O=C(NS(=O)(=O)c1ccc(N[C@H](CCN2CCOCC2)CSc2ccccc2)c(S(=O)(=O)C(F)(F)F)c1)c1ccc(N2CCC(Oc3ccccc3-c3ccc(Cl)cc3)CC2)cc1
65 | < 10 | > 1100 | – | – | O=C(NS(=O)(=O)c1ccc(N[C@H](CCN2CCOCC2)CSc2ccccc2)c(S(=O)(=O)C(F)(F)F)c1)c1ccc(N2CCC(C(=O)c3ccccc3-c3ccc(Cl)cc3)CC2)cc1
61 | 31 | > 516 | 27 (≈ 25.9 µg/mL) | – | O=C(NS(=O)(=O)c1ccc(N[C@H](CCN2CCOCC2)CSc2ccccc2)c(S(=O)(=O)C(F)(F)F)c1)c1ccc(N2CCC(Sc3ccccc3-c3ccc(Cl)cc3)CC2)cc1
19 | 11 | 90 | 26 (≈ 25.4 µg/mL) | – | O=C(NS(=O)(=O)c1ccc(N[C@H](CCN2CCOCC2)CSc2ccccc2)c(S(=O)(=O)C(F)(F)F)c1)c1ccc(N2CCC([S@@+]([O-])c3ccccc3-c3ccc(Cl)cc3)CC2)cc1
545 | 54 | > 1100 | 12 (≈ 11.7 µg/mL) | – | O=C(NS(=O)(=O)c1ccc(N[C@H](CCN2CCOCC2)CSc2ccccc2)c(S(=O)(=O)C(F)(F)F)c1)c1ccc(N2CCC([S@+]([O-])c3ccccc3-c3ccc(Cl)cc3)CC2)cc1
< 10 | < 10 | 504 | 2 (≈ 1.93 µg/mL) | – | N#CC1(Cc2ccccc2-c2ccc(Cl)cc2)CCN(c2ccc(C(=O)NS(=O)(=O)c3ccc(N[C@H](CCN4CCOCC4)CSc4ccccc4)c(S(=O)(=O)C(F)(F)F)c3)cc2)CC1
< 10 | < 10 | 395 | < 1 | – | NCC1(Cc2ccccc2-c2ccc(Cl)cc2)CCN(c2ccc(C(=O)NS(=O)(=O)c3ccc(N[C@H](CCN4CCOCC4)CSc4ccccc4)c(S(=O)(=O)C(F)(F)F)c3)cc2)CC1
17 | 30 | 1790 | < 1.5 | – | CCOC(=O)C1(Cc2ccccc2-c2ccc(Cl)cc2)CCN(c2ccc(C(=O)NS(=O)(=O)c3ccc(N[C@H](CCN4CCOCC4)CSc4ccccc4)c(S(=O)(=O)C(F)(F)F)c3)cc2)CC1
59 | < 10 | 112 | 6 (≈ 5.83 µg/mL) | – | O=C(NS(=O)(=O)c1ccc(N[C@H](CCN2CCOCC2)CSc2ccccc2)c(S(=O)(=O)C(F)(F)F)c1)c1ccc(N2CCC(CO)(Cc3ccccc3-c3ccc(Cl)cc3)CC2)cc1
21 | 21 | 3980 | < 1 | – | O=C(NS(=O)(=O)c1ccc(N[C@H](CCN2CCOCC2)CSc2ccccc2)c(S(=O)(=O)C(F)(F)F)c1)c1ccc(N2CCN(Cc3ccccc3-c3ncc(Cl)cn3)CC2)cc1
– | – | 14 | – | – | CC1(C)CCC(c2ccc(Cl)cc2)=C(CN2CCN(c3ccc(C(=O)NS(=O)(=O)c4ccc(N[C@H](CCN5CCOCC5)CSc5ccccc5)c(S(=O)(=O)C(F)(F)F)c4)cc3)CC2)C1 [NAVITOCLAX]

SMILES | IC50 [1] [nM] | IC50 (Bcl-2-like protein 1) [nM] | EC50 (RS4-11) [nM] | solubility thermodynamic [2] [µM] | pKa [3]
O=C(NS(=O)(=O)c1ccc(N[C@H](CCN2CCOCC2)CSc2ccccc2)c(S(=O)(=O)C(F)(F)F)c1)c1ccc(N2CCN(Cc3cccnc3-c3ccc(Cl)cc3)CC2)cc1 | 26 | 25 | 374 | – | –
